Legend:
Mus musculus [1] = test: Percentage of increased life expectancies (ILS) of mice at a dose of 16 mg/kg camptothecin; ILS = (T/C-1) X 100; format: functional
Summary of the method: (§1)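 Mice bearing P388 leukemia dosed ip on days 1–5 to a total of 16 mg/kg camptothecin equivalents, given as aqueous solution or lipid suspension. Groups were 10–20 mice against untreated controls, with survivors counted at 40 days. Read-outs were mean time to death, T/C and ILS = (T/C−1)×100, compared by Student t test assuming equal variances.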

Mus musculus [2] = test: Mean time to death at a dose of 16 mg/kg of camptothecin, mice dosed days 1-5; format: ADME, organism-based; design: dose 16 mg/kg; details: in vivo; summary of the method: as §1
Mus musculus [3] = test: Ratio between mean time to death of treated versus control (survivors at 40 days) at a dose of 16 mg/kg of camptothecin, mice dosed days 1-5; format: functional; summary of the method: as §1
[4] = Half life in PBS buffer (pH 7.4) at 37 degree C (DMSO employed as cosolvent); format: ADME; details: PBS buffer with DMSO as cosolvent
Summary of the method: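 Hydrolysis run at 37 °C in PBS pH 7.4 with DMSO as cosolvent. Half-life recorded in duplicate, with SD ±10%.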

[5] = Half life in PBS buffer (pH 5.6) at 37 degree C; format: ADME
Summary of the method: (§2)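 Hydrolysis run at 37 °C in PBS, pH 5.6 or pH 7.4 as stated in the line. Half-life is the time for loss of the ester. Runs done in duplicate, with SD ±10%.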

[6] = Half life in PBS buffer (pH 7.4) at 37 degree C; format: ADME; summary of the method: as §2
[7] = Half life in rat plasma at 37 degree C; format: ADME, organism-based
Summary of the method: (§3)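 Ester incubated at 37 °C in rat or human plasma. Half-life recorded as disappearance of the transport form, with release of parent drug also followed over time. Runs done in duplicate, with SD ±10%.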

[8] = Half life in human plasma at 37 degree C; format: ADME, organism-based; summary of the method: as §3

SMILES: CC[C@@]1(O)C(=O)OCc2c1cc1n(c2=O)Cc2cc3ccccc3nc2-1 [CAMPTOTHECIN]
- ILS at 16 mg/kg (Mus musculus [1]): 193%
- Mean time to death (Mus musculus [2]): 38.7 days
- T/C (Mus musculus [3]): 2.93

SMILES: CC[C@@]1(OC(C)=O)C(=O)OCc2c1cc1n(c2=O)Cc2cc3ccccc3nc2-1
- half-life [4]: > 72 h

SMILES: CC[C@@]1(OC(=O)CN)C(=O)OCc2c1cc1n(c2=O)Cc2cc3ccccc3nc2-1.O=C(O)C(F)(F)F
- half-life [5]: 16 h
- half-life [6]: 3.5 h
- half-life [7]: 0.5 h
- ILS at 16 mg/kg (Mus musculus [1]): 64%
- Mean time to death (Mus musculus [2]): 21.7 days
- T/C (Mus musculus [3]): 1.64
- half-life [8]: 0.25 h
